Source: ChEMBL document CHEMBL2029233, “Des-acyl ghrelin fragments and analogues promote survival of pancreatic β-cells and human pancreatic islets and prevent diabetes in streptozotocin-treated rats” (2012)
Activity calls are given as the source filed them. The rule behind the calls is not given here. Peptide text beside a SMILES is read from it.

Assays:
[1] = tested on: HIT-T15; assay: Cytoprotective activity in hamster HIT-T15 cells assessed as inhibition of IFN-gamma/TNFalpha/IL1beta-induced cell death at 1 to 100 nM after 24 hrs by MTT assay relative to control; type: functional, cell-based; conditions: Mesocricetus auratus
Summary of the method: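 HIT-T15 cells (5×10^3/well) serum-starved 24 h, then 24 h serum-free with IFN-γ 100 ng/mL, TNF-α 200 ng/mL, IL-1β 10 ng/mL plus peptide (1–100 nM). MTT 1 mg/mL ~1 h, formazan dissolved in DMSO, A570. Reported as percent of cytokine control. Mean ± SE of ≥3 experiments in quadruplicate.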

[2] = tested on: HIT-T15; assay: Cytoprotective activity in hamster HIT-T15 cells assessed as inhibition of serum starvation-induced cell death at 1 to 100 nM after 24 hrs by MTT assay relative to control; type: functional, cell-based; conditions: Mesocricetus auratus
Summary of the method: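 Viability by MTT in HIT-T15 cells seeded at 5×10^3/well, serum-starved 24 h, then 24 h more in serum-free medium with peptide (1–100 nM). MTT 1 mg/mL ~1 h, DMSO solubilization, absorbance 570 nm. Expressed as percent of serum-free control. Mean ± SE, ≥3 experiments in quadruplicate.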

Row | Molecule | Activity [1] | Activity [2]
1 | CC(C)[C@@H](NC(=O)[C@@H](CCCNC(=N)N)NC(=O)[C@@H](CCC(N)=O)NC(=O)[C@@H](Cc1cnc[nH]1)NC(=O)[C@@H](CCC(=O)O)NC(=O)[C@H]1CCCN1C(=O)[C@H](N)CO)C(=O)N[C@H](CCC(N)=O)C(N)=O | inactive | inactive
2 | CC(C)[C@@H](NC(=O)[C@H](CCCNC(=N)N)NC(=O)[C@H](CCC(N)=O)NC(=O)[C@H](Cc1cnc[nH]1)NC(=O)[C@H](CCC(=O)O)NC(=O)[C@@H]1CCCN1C(=O)[C@@H](N)CO)C(=O)N[C@@H](CCC(N)=O)C(N)=O | inactive | inactive
3 | CC(C)[C@@H](NC(=O)[C@H](N)CCC(N)=O)C(=O)N[C@H](CCCNC(=N)N)C(=O)N[C@H](CCC(N)=O)C(=O)N[C@H](Cc1cnc[nH]1)C(=O)N[C@H](CCC(=O)O)C(=O)N1CCC[C@@H]1C(=O)N[C@H](CO)C(N)=O | inactive | inactive
4 | CC(C)[C@H](NC(=O)[C@@H](CCCNC(=N)N)NC(=O)[C@H](CCC(N)=O)NC(=O)[C@H](Cc1cnc[nH]1)NC(=O)[C@H](CCC(=O)O)NC(=O)[C@@H]1CCCN1C(=O)[C@@H](N)CO)C(=O)N[C@@H](CCC(N)=O)C(N)=O | inactive | inactive
5 | CC(C)[C@H](NC(=O)[C@H](CCCNC(=N)N)NC(=O)[C@@H](CCC(N)=O)NC(=O)[C@H](Cc1cnc[nH]1)NC(=O)[C@H](CCC(=O)O)NC(=O)[C@@H]1CCCN1C(=O)[C@@H](N)CO)C(=O)N[C@@H](CCC(N)=O)C(N)=O | inactive | inactive
6 | CC(C)[C@H](NC(=O)[C@H](CCCNC(=N)N)NC(=O)[C@H](CCC(N)=O)NC(=O)[C@@H](Cc1cnc[nH]1)NC(=O)[C@H](CCC(=O)O)NC(=O)[C@@H]1CCCN1C(=O)[C@@H](N)CO)C(=O)N[C@@H](CCC(N)=O)C(N)=O | inactive | inactive
7 | CC(C)[C@H](NC(=O)[C@H](CCCNC(=N)N)NC(=O)[C@H](CCC(N)=O)NC(=O)[C@H](Cc1cnc[nH]1)NC(=O)[C@@H](CCC(=O)O)NC(=O)[C@@H]1CCCN1C(=O)[C@@H](N)CO)C(=O)N[C@@H](CCC(N)=O)C(N)=O | inactive | inactive
8 | CC(C)[C@H](NC(=O)[C@H](CCCNC(=N)N)NC(=O)[C@H](CCC(N)=O)NC(=O)[C@H](Cc1cnc[nH]1)NC(=O)[C@H](CCC(=O)O)NC(=O)[C@@H]1CCCN1C(=O)[C@@H](N)CO)C(=O)N[C@H](CCC(N)=O)C(N)=O | inactive | inactive
9 | CC(C)[C@H](NC(=O)[C@H](CCCNC(=N)N)NC(=O)[C@H](CCC(N)=O)NC(=O)[C@H](Cc1cnc[nH]1)NC(=O)[C@H](CCC(=O)O)NC(=O)[C@@H]1CCCN1C(=O)[C@H](N)CO)C(=O)N[C@@H](CCC(N)=O)C(N)=O | inactive | inactive
10 | CC(C)[C@H](NC(=O)[C@H](CCCNC(=N)N)NC(=O)[C@H](CCC(N)=O)NC(=O)[C@H](Cc1cnc[nH]1)NC(=O)[C@H](CCC(=O)O)NC(=O)[C@H]1CCCN1C(=O)[C@@H](N)CO)C(=O)N[C@@H](CCC(N)=O)C(N)=O | inactive | inactive
11 | N=C(N)NCCC[C@H](NC(=O)[C@H](CCC(N)=O)NC(=O)[C@H](Cc1cnc[nH]1)NC(=O)[C@@H](N)CCC(=O)O)C(N)=O (H-EHQR-NH2) | inactive | –
12 | N=C(N)NCCC[C@H](NC(=O)[C@H](CCC(N)=O)NC(=O)[C@@H](N)Cc1cnc[nH]1)C(N)=O (H-His-Gln-Arg-NH2) | inactive | –
13 | H-APEHQRVQ-NH2 | Active | Active
14 | H-SAEHQRVQ-NH2 | Active | Active
15 | H-SPAHQRVQ-NH2 | Active | Active
16 | H-SPEAQRVQ-NH2 | Active | Active
17 | H-SPEHARVQ-NH2 | inactive | inactive
18 | H-SPEHQAVQ-NH2 | inactive | inactive
19 | H-SPEHQRAQ-NH2 | Active | Active
